In series [1] the test system is Siglec-9 expression on granulocytes. The series is described as follows: Induction of Siglec-9 expression on granulocytes. Format: cell-based, human. The conditions noted are these: FMLP 0.5 and 5 μg/mL, FACS, MFI, n = 4; for Siglec-9 up-regulation on granulocytes, 2 h: TNF-α 10 and 200 U/mL, LPS 10 and 100 ng/mL. The gist of the method:
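Leukocytes from four healthy volunteers were prepared by red-cell lysis of whole blood. Treatments were FMLP (0.5 or 5 μg/mL, 5 min or 2 h), TNF-α (10 or 200 U/mL, 2 h) or LPS (10 or 100 ng/mL, 2 h); untreated cells were controls. Cells were stained with anti-Siglec-9 mAb (3G6 as control), then Alexa546 anti-mouse IgG. Granulocytes were gated by FITC-anti-CD66b and read by flow cytometry as MFI minus control-antibody MFI, mean ± SEM.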

Series [2] has as its system human granulocyte binding to inflamed synovial vessels. Nature of the series: Granulocyte binding to vessels in inflamed synovia. It counts as cell-based. As to conditions: TNF-α 200 U/mL, 2 h; granulocytes from three donors. The gist of the method:
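Percoll-purified granulocytes from three donors were incubated 2 h with TNF-α (200 U/mL) or left untreated. They were then pre-treated 30 min with anti-Siglec-9 or control antibodies. Cells were bound to frozen sections of inflamed human synovium under rotation for 30 min, then glutaraldehyde-fixed. Vessel-bound cells were counted and expressed as % of control-mAb binding (100%), mean ± SEM.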

Series [3] concerns VAP-1 negative knockout mice bearing melanoma xenografts. It counts as in vivo, mouse. As to conditions: KO 60 min; i.v.; ex vivo; mean ± SD, n = 2. An outline of the steps: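 VAP-1 knockout mice received B16 melanoma cells in the neck area and were used 11 days later. 68Ga-DOTA-Siglec-9 peptide was given i.v. (7.8 ± 2.3 MBq, as stated for tumor-bearing mice). Blood, urine and organs were excised, weighed and gamma-counted. Uptake is given as SUV: tissue radioactivity concentration divided by injected radioactivity per body weight.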

The next series concerns human VAP-1 (KOTG mice). It counts as in vivo, human (transgene in mouse). An outline of the steps: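 Ear inflammation was induced with 4 drops of 5% (w/v) DNCB in acetone on the right ear, one day before imaging. Mice were VAP-1 KO, or KOTG (mouse VAP-1-deficient, with human VAP-1 on endothelium under the Tie-1 promoter). 68Ga-DOTA-peptide was given i.v. (KO 7.4 ± 1.8, KOTG 7.5 ± 3.0 MBq). Dynamic PET ran 30 min (OSEM2D), read as SUV, and was checked by ex vivo gamma counting of excised tissues.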

The test system of series [4] is site of inflammation (VAP-1). The series is described as follows: PET imaging, rats with turpentine-induced sterile inflammation. Format: in vivo, rat (Sprague-Dawley). An outline of the steps:
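Sprague-Dawley rats received turpentine oil s.c. in the upper neck, and 24 h later 68Ga-labelled DOTA test peptide i.v. (18.4 ± 3.1 MBq). A 60 min list-mode PET scan was reconstructed by OSEM3D, with blood sampled during imaging. ROIs covered inflammation, muscle, organs and bladder. SUV was ROI concentration divided by injected activity per body weight, corrected for tail residue. Excised organs were then gamma-counted as SUV; three animals.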

For series [5], the system named is VAP-1 (wild type mice bearing melanoma xenografts). It counts as in vivo, mouse. The gist of the method:
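Wild-type mice received B16 melanoma cells in the neck area and were used 11 days later. 68Ga-DOTA-peptide was injected i.v., then dynamic PET ran 60 min (OSEM2D reconstruction). SUV is ROI radioactivity concentration divided by injected activity per body weight, corrected for tail residue. A separate group got 500-fold molar excess of unlabeled peptide co-injected. Blood, urine and organs were then excised, weighed and gamma-counted.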

The subject of another series is VAP-1 in melanoma tumor. The series is described as follows: Digital autoradiography of tumor cryosections. It counts as in vivo, mouse. The conditions noted are these: i.v. 3.0 ± 0.4 MBq, 15 min. The gist of the method:
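B16 melanoma cells were inoculated abdominally, and mice were used 11 days later. Mice received 68Ga-labelled DOTA test peptide i.v. (3.0 ± 0.4 MBq) and were killed after 15 min. Tumour cryosections went to digital autoradiography as PSL/mm2. ROIs covered VAP-1-positive and VAP-1-negative areas, set by anti-mouse VAP-1 staining of adjacent sections. Background was subtracted and values normalised to muscle; four mice, mean ± SD.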

Series [6] has as its target Vascular Adhesion Protein-1 (VAP-1), human, recombinant (human) (UniProt Q16853). The series is described as follows: SPR.
UniProt Q16853, sequence (Q16853 whole entry): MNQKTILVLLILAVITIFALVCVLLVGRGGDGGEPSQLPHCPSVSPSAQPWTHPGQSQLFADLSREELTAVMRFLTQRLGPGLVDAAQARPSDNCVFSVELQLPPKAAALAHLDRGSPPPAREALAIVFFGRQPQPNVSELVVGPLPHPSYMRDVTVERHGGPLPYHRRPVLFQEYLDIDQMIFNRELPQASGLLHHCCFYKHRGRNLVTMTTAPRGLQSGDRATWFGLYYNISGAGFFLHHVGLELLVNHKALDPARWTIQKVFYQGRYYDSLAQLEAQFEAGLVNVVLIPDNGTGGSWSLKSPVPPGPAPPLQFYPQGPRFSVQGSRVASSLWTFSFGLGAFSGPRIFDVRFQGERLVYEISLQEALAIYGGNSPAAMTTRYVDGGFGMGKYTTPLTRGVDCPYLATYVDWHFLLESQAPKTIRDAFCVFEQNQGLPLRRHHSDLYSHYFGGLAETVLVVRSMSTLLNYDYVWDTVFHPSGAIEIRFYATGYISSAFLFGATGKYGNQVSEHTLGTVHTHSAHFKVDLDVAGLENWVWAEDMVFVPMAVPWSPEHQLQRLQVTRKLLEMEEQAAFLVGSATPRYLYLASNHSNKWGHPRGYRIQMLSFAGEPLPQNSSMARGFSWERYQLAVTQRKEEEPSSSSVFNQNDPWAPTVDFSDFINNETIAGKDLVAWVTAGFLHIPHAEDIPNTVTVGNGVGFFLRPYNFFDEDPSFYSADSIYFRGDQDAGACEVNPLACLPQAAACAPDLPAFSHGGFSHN
Series [7] relates to recombinant or affinity purified human VAP-1. The series is described as follows: Surface plasmon resonance. Format: binding.
A further series relates to mouse VAP-1. The series is described as follows: Adhesion of CHO-Siglec-E cells to CHO cells transfected with mouse VAP-1. It counts as cell-based. The conditions noted are these: CHO-Siglec-E or mock; Supplemental Figure 1. An outline of the steps:
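CHO cells expressing mouse VAP-1, or mock CHO, were grown to confluence in 96-well plates and blocked with PBS/1% BSA. CFSE-labelled CHO-Siglec-E cells (2 × 10^5) were added for 30 min at 37°C. After nine washes, adherence was read by fluorometer, and the wells were imaged by microscope.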

For a further series, the system named is VAP-1. As to conditions: tyrosine 471 of VAP-1 and Arg293 in Siglec-10; ref [6]; cited from earlier work.
Setting [8] is: WT 60 min, i.v., ex vivo, mean ± SD, n = 3.

Here are results for ten molecules from paper PMC3833035 (Blood, 2011).

“Also recorded” adds a separate entry of the source. No end group written: not given here.

Consider lipopolysaccharide [LPS], for which the “Siglec-9 up-regulation on granulocytes, 2 h” value (“Siglec-9 up-regulation … 2 h” for short) in [1] is given as “significant up-regulation of Siglec-9 after 2 h”.

Turning to tumor necrosis factor-α [TNF-α], the “Siglec-9 up-regulation … 2 h” value in series [1] was “significant up-regulation of Siglec-9 after 2 h”. Further, the “granulocyte binding to inflamed synovial vasculature after TNF-α” value in [2] is “significantly increased granulocyte binding to synovial vasculature”.

Regarding CARLSLSWRGLTLCPSK [^68Ga-DOTA-peptide], in [3], the “uptake in blood (SUV), KO” value is listed as 0.25 ± 0.01 standardized uptake values; the “uptake in kidney (SUV), KO” value is listed as 7.78 ± 1.47 standardized uptake values; the “uptake in liver (SUV), KO” value was 0.97 ± 0.07 standardized uptake values; the “uptake in muscle (SUV), KO” value was 0.04 ± 0.01 standardized uptake values. Further, in series [3], the “uptake in small intestine (SUV), KO” value is recorded as 0.08 ± 0.01 standardized uptake values and the “uptake in tumour (SUV), KO” value is recorded as 0.20 ± 0.02 standardized uptake values. For the same molecule, in the series with human VAP-1 (KOTG mice) (DNCB ear skin inflammation, Supplemental Figure 2), the “detection of inflammation in the mouse (PET)” value is “able to detect inflammation in the mouse”. Also, the “signals in many organs, KOTG vs KO mice” value in the series with human VAP-1 (KOTG mice) (i.v. 7.5 ± 3.0 MBq (KOTG), 7.4 ± 1.8 MBq (KO), Supplemental Table 2) is “detects human VAP-1 in many organs realized as higher signals than in KO mice”. In series [4] (i.v. 18.4 ± 3.1 MBq, 5-10 min, 24 h after turpentine, rat), the “accumulation at sites of inflammation vs muscle (PET)” value is “quickly and preferentially accumulated at the sites of inflammation (5-10 min) in comparison to the muscle; also recorded: clearly seen at the site of inflammation (I) but not in the surrounding muscle”. In [4] (i.v., PET), the elimination route result is “eliminated rapidly via kidneys to the urinary bladder”. In [5] (setting [8]), the “uptake in kidney (SUV), WT” value is 5.10 ± 0.86 standardized uptake values; the “uptake in liver (SUV), WT” value is on record as 1.82 ± 0.25 standardized uptake values; the “uptake in lung (SUV), WT” value is given as 0.69 ± 0.21 standardized uptake values; the “uptake in muscle (SUV), WT” value is recorded as 0.21 ± 0.07 standardized uptake values. In addition, in series [5] (setting [8]), the “uptake in small intestine (SUV), WT” value is listed as 0.59 ± 0.16 standardized uptake values and the “uptake in tumour (SUV), WT” value is recorded as 0.56 ± 0.12 standardized uptake values. For the same molecule, the “accumulation at tumor site (PET)” value in [5] (i.v. 7.8 ± 2.3 MBq, B16 melanoma, wild type mice) is given as “accumulated at the tumor site”. In the series on VAP-1 in melanoma tumor, the “distribution of radioactivity within tumor” value is “radioactivity concentrated in the periphery of the tumor”.

For the molecule “cyclic Siglec-9-like peptide without Arg284 (P1_noArg284) (from UniProt Q9Y336 283-297)”, in series [6], the percent reduction of binding against the wild type peptide was 66%.

For CARLSLSWRGLTLCPS [wild type peptide], in series [7] (Biacore X, CM5 chip, immobilized VAP-1, wild type peptide at 0-400 μM), the “binding to recombinant VAP-1 (SPR)” value is recorded as “bound to recombinant VAP-1”.

On to “formyl-methyl-leucine-phenylalanine [FMLP]”, for which, in series [1], the “Siglec-9 up-regulation … 2 h” value is on record as “further up-regulation was seen after 2 h; also recorded: roughly two-fold after 2 h”. Also, the “Siglec-9 up-regulation on granulocytes, 5 min” value in series [1] (5 min) is recorded as “slightly up-regulated Siglec-9 expression already after 5 min; also recorded: slight up-regulation was already seen after 5 min”.

“cyclic Siglec-9-like peptide without Arg290 (P1_noArg290) (from UniProt Q9Y336 283-297)”: the percent reduction of binding against the wild type peptide in [6] amounted to 42%.

“mutated Siglec-9 peptide: mutated Siglec-9 peptide, in which both arginines were mutated to alanines (CAALSLSWAGLTLCPS; also: cyclic peptide, ring type not given here)”: the “binding to recombinant VAP-1 (SPR), double arginine mutant” value in [7] (both arginines mutated to alanines, data not shown) was “failed to bind recombinant VAP-1”.

B1: Siglec-E: mouse molecule corresponding to human Siglec-9, expressed on CHO cells (protein)
chain: QNPQEVFTLNVERKVVVQEGLCVLVPCNFSYLKKRLTDWTDSDPVHGFWYREGTDRRKDSIVATNNPIRKAVKETRNRFFLLGDPWRNDCSLNIREIRKKDAGLYFFRLERGKTKYNYMWDKMTLVVTALTNTPQILLPETLEAGHPSNLTCSVPWDCGWTAPPIFSWTGTSVSFLSTNTTGSSVLTITPQPQDHGTNLTCQVTLPGTNVSTRMTIRLNVSYAPKNLTVTIYQGADSVSTILKNGSSLPISEGQSLRLICSTDSYPPANLSWSWDNLTLCPSKLSKPGLLELFPVHLKHGGVYTCQAQHALGSQHISLSLSPQSSATLSEMMMGTFVGSGVTALLFLSVCILLLAVRSYRRKPARPAVVAPHPDALKVSVSQNPLVESQADDSSEPLPSILEAAPSSTEEEIHYATLSFHEMKPMNLWGQQDTTTEYSEIKFPQRTAWP
In the case of B1, the “adhesion of Siglec-E cells to mouse VAP-1 cells” value in the series on mouse VAP-1 is given as “no VAP-1-Siglec-E mediated adhesion was detected”.

B2: Siglec-10: lymphocyte ligand for VAP-1 (protein, UniProt Q96LC7 17-697, looked up)
Sialic acid-binding Ig-like …: MDGRFWIRVQESVMVPEGLCISVPCSFSYPRQDWTGSTPAYGYWFKAVTETTKGAPVATNHQSREVEMSTRGRFQLTGDPAKGNCSLVIRDAQMQDESQYFFRVERGSYVRYNFMNDGFFLKVTALTQKPDVYIPETLEPGQPVTVICVFNWAFEECPPPSFSWTGAALSSQGTKPTTSHFSVLSFTPRPQDHNTDLTCHVDFSRKGVSAQRTVRLRVAYAPRDLVISISRDNTPALEPQPQGNVPYLEAQKGQFLRLLCAADSQPPATLSWVLQNRVLSSSHPWGPRPLGLELPGVKAGDSGRYTCRAENRLGSQQRALDLSVQYPPENLRVMVSQANRTVLENLGNGTSLPVLEGQSLCLVCVTHSSPPARLSWTQRGQVLSPSQPSDPGVLELPRVQVEHEGEFTCHARHPLGSQHVSLSLSVHYSPKLLGPSCSWEAEGLHCSCSSQASPAPSLRWWLGEELLEGNSSQDSFEVTPSSAGPWANSSLSLHGGLSSGLRLRCEAWNVHGAQSGSILQLPDKKGLISTAFSNGAFLGIGITALLFLCLALIIMKILPKRRTQTETPRPRFSRHSTILDYINVVPTAGPLAQKRNQKATPNSPRTPLPPGAPSPESKKNQKKQYQLPSFPEPKSSTQAPESQESQEELHYATLNFPGVRPRPEARMPKGTQADYAEVKFQ
On to B2, for which, in the series with VAP-1, the “dependence of Siglec-10/VAP-1 interaction on enzymatic activity” value is “completely dependent on the enzymatic activity of VAP-1”.
